Reference: paper PMC5458759 (Genes & Development, 2017)
Blank lines part the entries; values can stand above or below the molecule they belong to.

T1: ER^LRR–TMM^LRR complex (Arabidopsis thaliana, UniProt Q42371;Q9SSD1)
T1 sequence 1: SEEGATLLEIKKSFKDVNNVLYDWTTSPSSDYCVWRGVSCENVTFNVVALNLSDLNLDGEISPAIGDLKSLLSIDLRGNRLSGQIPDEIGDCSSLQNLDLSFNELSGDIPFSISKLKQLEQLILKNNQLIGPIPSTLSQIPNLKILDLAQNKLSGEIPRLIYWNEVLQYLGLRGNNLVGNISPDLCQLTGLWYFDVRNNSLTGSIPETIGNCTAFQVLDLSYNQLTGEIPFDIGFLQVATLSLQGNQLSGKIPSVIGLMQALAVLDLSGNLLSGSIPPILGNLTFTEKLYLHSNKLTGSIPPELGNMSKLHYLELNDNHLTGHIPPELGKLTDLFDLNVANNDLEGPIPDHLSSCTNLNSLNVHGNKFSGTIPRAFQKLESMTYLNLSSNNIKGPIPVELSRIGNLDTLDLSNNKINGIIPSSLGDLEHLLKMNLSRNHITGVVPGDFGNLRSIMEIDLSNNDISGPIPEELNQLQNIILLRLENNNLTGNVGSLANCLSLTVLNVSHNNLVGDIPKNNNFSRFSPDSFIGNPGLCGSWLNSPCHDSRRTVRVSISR
T1 sequence 2: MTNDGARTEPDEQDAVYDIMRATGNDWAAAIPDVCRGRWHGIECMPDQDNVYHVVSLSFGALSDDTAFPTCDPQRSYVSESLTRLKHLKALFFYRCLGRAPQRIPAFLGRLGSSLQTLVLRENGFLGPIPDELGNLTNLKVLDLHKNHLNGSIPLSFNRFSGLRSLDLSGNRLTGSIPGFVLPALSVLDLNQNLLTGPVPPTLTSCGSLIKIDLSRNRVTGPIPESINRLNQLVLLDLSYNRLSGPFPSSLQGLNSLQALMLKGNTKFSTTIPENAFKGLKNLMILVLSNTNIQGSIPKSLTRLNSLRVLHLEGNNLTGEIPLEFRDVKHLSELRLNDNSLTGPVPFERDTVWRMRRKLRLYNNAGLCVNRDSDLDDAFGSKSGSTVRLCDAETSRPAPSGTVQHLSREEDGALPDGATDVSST

T2: ER^LRR, extracellular LRR domain of ERECTA (ER) (Arabidopsis thaliana, UniProt Q42371 24-580)
T2 sequence: T1 sequence 1

T3: ERL1^LRR, extracellular LRR domain of ER-LIKE1 (ERL1) (Arabidopsis thaliana, UniProt C0LGW6 24-580)
T3 sequence: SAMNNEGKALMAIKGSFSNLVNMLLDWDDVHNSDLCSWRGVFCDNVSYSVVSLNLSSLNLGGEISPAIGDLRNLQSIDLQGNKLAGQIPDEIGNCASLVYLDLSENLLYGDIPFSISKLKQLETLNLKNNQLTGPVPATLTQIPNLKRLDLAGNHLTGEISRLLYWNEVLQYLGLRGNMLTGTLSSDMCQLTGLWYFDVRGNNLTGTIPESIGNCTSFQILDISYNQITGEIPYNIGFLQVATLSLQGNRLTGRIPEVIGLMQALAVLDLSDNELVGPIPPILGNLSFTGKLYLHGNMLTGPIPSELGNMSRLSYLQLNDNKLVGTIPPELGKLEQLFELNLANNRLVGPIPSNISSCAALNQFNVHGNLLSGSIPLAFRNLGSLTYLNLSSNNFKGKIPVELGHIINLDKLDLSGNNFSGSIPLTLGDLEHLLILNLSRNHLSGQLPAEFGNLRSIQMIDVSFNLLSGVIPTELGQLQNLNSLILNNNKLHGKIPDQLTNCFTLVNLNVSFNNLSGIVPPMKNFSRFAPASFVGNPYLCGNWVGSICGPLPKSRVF

T4: ERL1^LRR–TMM^LRR complex (Arabidopsis thaliana, UniProt C0LGW6;Q9SSD1)
T4 sequence 1: T3 sequence
T4 sequence 2: T1 sequence 2

T5: ERL2^LRR, extracellular LRR domain of ERL2 (Arabidopsis thaliana, UniProt Q6XAT2 28-580)
T5 sequence: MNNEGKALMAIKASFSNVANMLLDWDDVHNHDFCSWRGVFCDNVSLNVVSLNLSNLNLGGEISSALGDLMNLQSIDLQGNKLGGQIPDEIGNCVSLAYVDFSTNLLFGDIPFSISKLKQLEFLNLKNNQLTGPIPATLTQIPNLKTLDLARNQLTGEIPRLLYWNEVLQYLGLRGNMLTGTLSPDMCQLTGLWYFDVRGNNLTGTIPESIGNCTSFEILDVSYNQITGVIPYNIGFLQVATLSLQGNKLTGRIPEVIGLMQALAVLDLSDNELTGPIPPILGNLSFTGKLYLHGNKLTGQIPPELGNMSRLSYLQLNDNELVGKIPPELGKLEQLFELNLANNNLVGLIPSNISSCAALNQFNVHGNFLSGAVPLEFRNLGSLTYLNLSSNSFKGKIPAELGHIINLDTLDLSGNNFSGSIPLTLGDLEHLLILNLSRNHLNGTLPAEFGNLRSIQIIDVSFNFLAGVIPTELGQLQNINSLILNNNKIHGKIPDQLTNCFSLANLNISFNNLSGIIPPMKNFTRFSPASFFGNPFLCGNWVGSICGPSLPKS

B1: … PATTERNING FACTOR 1 (EPF1) peptide, residues 53–104 (peptide)
chain: AGSRLPDCSHACGSCSPCRLVMVSFVCASVEEAETCPMAYKCMCNNKSYPVP
B2: TMM^LRR, extracellular LRR domain of TOO MANY MOUTHS (TMM) (domain or fragment)
chain: T1 sequence 2
B3: EPFL4 (CHALLAH-LIKE2, CLL2) peptide, residues 59–109 (peptide)
chain: PGSSPPTCRSKCGKCQPCKPVHVPIQPGLSMPLEYYPEAWRCKCGNKLFMP
B4: … PATTERNING FACTOR 2 (EPF2) peptide, residues 69–120 (peptide)
chain: TGSSLPDCSYACGACSPCKRVMISFECSVAESCSVIYRCTCRGRYYHVPSRA
B5: EPF2-6xHis (C-terminally His-tagged EPF2) (peptide)
chain: B4 chain

How the values were obtained:
[1] = target: ERL1^LRR–TMM^LRR complex (Arabidopsis thaliana) (UniProt C0LGW6); assay: ITC
ERL2^LRR = assay: Pull-down assay with 6xHis-tagged ERL2^LRR; type: binding, Arabidopsis; settings: Ni resin, SDS-PAGE, Coomassie blue; without TMM^LRR
Outline: (§1)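 Purified C-terminal 6xHis-tagged receptor LRR, from High Five cells, was mixed with excess EPF-family peptide and Ni resin for 30 min on ice. The resin was washed four times in 25 mM Tris pH 8.0, 250 mM NaCl, 15 mM imidazole, then heated 5 min at 100°C in SDS loading buffer. Bound protein was detected by SDS-PAGE with Coomassie staining.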

ERL1^LRR [2] = assay: Pull-down assay with 6xHis-tagged ERL1^LRR; type: binding, Arabidopsis; settings: Ni resin, SDS-PAGE, Coomassie blue; without TMM^LRR
Outline: as §1

ER^LRR [3] = assay: Pull-down assay with 6xHis-tagged ER^LRR; type: binding, Arabidopsis; settings: Ni resin, SDS-PAGE, Coomassie blue; without TMM^LRR
Outline: as §1

ER^LRR–TMM^LRR complex [4] = assay: Gel filtration assay with ER^LRR–TMM^LRR complex; type: binding, Arabidopsis; settings: 10 mM Bis-Tris pH 6.0, 100 mM NaCl; incubated 30 min at 4°C
Outline: (§2)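 LRR ectodomains were expressed in High Five insect cells by baculovirus at 22°C; for complexes, the ERf and TMM viruses were added together. Protein was purified from the supernatant by Ni-NTA and then size exclusion. Receptor and EPF-family peptide were mixed, held 30 min at 4°C, then run on Superdex 200 in 10 mM Bis-Tris pH 6.0, 100 mM NaCl. Fractions were analysed by SDS-PAGE with Coomassie staining.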

ER^LRR [5] = assay: Gel filtration assay with ER^LRR; type: binding, Arabidopsis; settings: 10 mM Bis-Tris pH 6.0, 100 mM NaCl; incubated 30 min at 4°C
Outline: as §2

ERL1^LRR–TMM^LRR complex [6] = assay: Gel filtration assay with ERL1^LRR–TMM^LRR complex; type: binding, Arabidopsis; settings: 10 mM Bis-Tris pH 6.0, 100 mM NaCl; incubated 30 min at 4°C
Outline: as §2

ERL1^LRR [7] = assay: Gel filtration assay with ERL1^LRR; type: binding, Arabidopsis; settings: 10 mM Bis-Tris pH 6.0, 100 mM NaCl; incubated 30 min at 4°C
Outline: as §2

ER^LRR–TMM^LRR complex [8] = target: T1, ER^LRR–TMM^LRR complex; assay: SEC
[9] = target: B2; assay: crystal structure
[10] = target: T2, ER^LRR, extracellular LRR domain of …; assay: SEC
[11] = target: T3, ERL1^LRR, extracellular LRR domain of …; assay: SEC
ERL1^LRR–TMM^LRR complex [12] = target: T4, ERL1^LRR–TMM^LRR complex; assay: ITC
[13] = target: T2, ER^LRR, extracellular LRR domain of …; assay: pull-down
[14] = target: T5, ERL2^LRR, extracellular LRR domain of …; assay: pull-down
ER^LRR–TMM^LRR complex [15] = target: T1, ER^LRR–TMM^LRR complex; assay: pull-down

Kd [1]: 420 nM
Molecule: EPFL4–EPF1, swapped EPFL4 mutant with the apical loop region of EPF1 (peptide)

Molecule: EPFL6: EPF family growth regulatory peptide, residues 106–156 (LGSSPPRCSSKCGRCTPCKPVHVPVPPGTPVTAEYYPEAWRCKCGNKLYMP)
interaction with ERL2^LRR in pull-down (ERL2^LRR): sufficient for interaction
interaction with ERL1^LRR in pull-down (ERL1^LRR [2]): sufficient for interaction
interaction with ER^LRR in pull-down (ER^LRR [3]): sufficient for interaction

Molecule: EPF1: cysteine-rich EPF family peptide, residues 53–104, expressed in High Five insect cells (AGSRLPDCSHACGSCSPCRLVMVSFVCASVEEAETCPMAYKCMCNNKSYPVP)
interaction with ER^LRR–TMM^LRR in gel filtration (comigration) (ER^LRR–TMM^LRR complex [4]): strong interaction
interaction with ER^LRR alone in gel filtration (ER^LRR [5]): no binding
interaction with ERL1^LRR–TMM^LRR in gel filtration (comigration) (ERL1^LRR–TMM^LRR complex [6]): strong interaction
interaction with ERL1^LRR alone in gel filtration (ERL1^LRR [7]): no binding

Molecule: EPF2: cysteine-rich EPF family peptide, residues 69–120, expressed in insect cells (TGSSLPDCSYACGACSPCKRVMISFECSVAESCSVIYRCTCRGRYYHVPSRA)
interaction with ERL2^LRR in pull-down (ERL2^LRR): none of the three ERf proteins displayed interaction
interaction with ER^LRR–TMM^LRR in gel filtration (comigration) (ER^LRR–TMM^LRR complex [4]): strong interaction
interaction with ER^LRR alone in gel filtration (ER^LRR [5]): no binding
interaction with ERL1^LRR–TMM^LRR in gel filtration (comigration) (ERL1^LRR–TMM^LRR complex [6]): strong interaction
interaction with ERL1^LRR alone in gel filtration (ERL1^LRR [7]): no binding
interaction with ERL1^LRR in pull-down (ERL1^LRR [2]): none of the three ERf proteins displayed interaction
interaction with ER^LRR in pull-down (ER^LRR [3]): none of the three ERf proteins displayed interaction

Molecule: B1
binding result (ER^LRR–TMM^LRR complex [8]): binds
binding result [9]: binds

Molecule: B2
stoichiometry N [10]: ~1
stoichiometry N [11]: ~1

Molecule: B3
Kd (ERL1^LRR–TMM^LRR complex [12]): 1300 nM
binding result [13]: binds
binding result [14]: binds

Molecule: B4
binding result (ER^LRR–TMM^LRR complex [8]): binds
binding result [9]: binds

Molecule: B5
binding result (ER^LRR–TMM^LRR complex [15]): binds
